The subject of one experiment is HEK-293 cells. In words: Cytotoxicity / viability assay, HEK-293. The format is cell-based. To be noted: Homo sapiens, HEK293, read-out: HEK-293 IC50. Put shortly:
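HEK-293 cells were grown in medium per the provider's instructions with 100 units/mL penicillin and 100 μg/mL streptomycin, at 37 °C in 5 % CO2. Log-phase cells were seeded at 5000 per well, left 24 h, then exposed in triplicate to a range of test compound concentrations for 72 h. Resazurin was added for 4–6 h and fluorescence read. Values are relative to DMSO vehicle, with IC50 from a variable-slope normalized-response fit. Each compound was tested at least three times.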

The target of a further experiment is KIT (Homo sapiens, UniProt P10721). As to the kind of experiment: KINOMEscan site-directed competition binding assay, KIT. To be noted: 4.5 nM compound, 97 kinase panel. Put shortly:
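Competition binding read by qPCR against DNA-tagged kinases. Streptavidin magnetic beads loaded with biotinylated ligand (30 min, RT), biotin-blocked and washed. Kinase, beads and test compound (diluted from 100x DMSO stocks) combined in 20 % SeaBlock, 0.17x PBS, 0.05 % Tween 20, 6 mM DTT; 1 h RT with shaking. […] Kinase in eluate quantified by qPCR.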

In experiment [1] the test system is phosphorylation of FLT3 and ERK in MOLM14 cells. As to the kind of experiment: Western blot, MOLM14 cells. Type of experiment: cell-based, human. To be noted: 2 h. Put shortly:
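Cells kept at 37 °C under 5 % CO2. Total cell lysates separated by SDS-PAGE and transferred to nitrocellulose. Membranes probed with primary antibodies to pFLT3 Y842, total FLT3, pERK, total ERK and GAPDH, then with secondary antibodies, and imaged.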
(A western blot detects proteins with antibodies after separation by electrophoresis.)

Molecules are shown by their SMILES.

KIT, sequence (P10721 26-976): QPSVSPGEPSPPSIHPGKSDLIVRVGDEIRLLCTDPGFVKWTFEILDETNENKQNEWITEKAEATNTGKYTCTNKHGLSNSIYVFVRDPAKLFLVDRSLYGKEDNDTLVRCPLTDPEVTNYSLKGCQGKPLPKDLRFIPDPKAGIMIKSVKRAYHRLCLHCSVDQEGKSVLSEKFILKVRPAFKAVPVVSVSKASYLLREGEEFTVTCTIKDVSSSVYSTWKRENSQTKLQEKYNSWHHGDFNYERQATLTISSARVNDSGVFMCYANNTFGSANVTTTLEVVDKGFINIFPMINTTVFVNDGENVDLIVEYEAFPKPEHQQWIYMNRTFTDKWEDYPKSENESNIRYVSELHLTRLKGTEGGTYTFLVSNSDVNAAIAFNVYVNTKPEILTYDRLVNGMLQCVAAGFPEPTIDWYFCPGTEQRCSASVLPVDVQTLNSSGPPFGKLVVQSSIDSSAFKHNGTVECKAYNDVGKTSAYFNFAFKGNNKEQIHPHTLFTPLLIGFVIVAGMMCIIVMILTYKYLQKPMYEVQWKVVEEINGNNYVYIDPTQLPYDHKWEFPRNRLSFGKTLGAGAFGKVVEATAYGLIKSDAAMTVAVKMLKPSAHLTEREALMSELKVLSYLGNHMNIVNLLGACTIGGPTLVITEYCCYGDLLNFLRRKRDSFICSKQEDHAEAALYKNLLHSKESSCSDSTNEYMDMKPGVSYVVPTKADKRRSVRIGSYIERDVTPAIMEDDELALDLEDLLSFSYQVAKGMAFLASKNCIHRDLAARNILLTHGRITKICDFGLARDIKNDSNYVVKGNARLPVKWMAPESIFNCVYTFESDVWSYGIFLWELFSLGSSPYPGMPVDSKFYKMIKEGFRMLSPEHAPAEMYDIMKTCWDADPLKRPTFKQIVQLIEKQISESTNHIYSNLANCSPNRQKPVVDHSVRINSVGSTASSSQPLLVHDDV

`Cn1cc(-c2ccn3c(-c4cccc(Nc5ccc(S(C)(=O)=O)cc5)n4)cnc3c2)cn1` [Compound 24, 6-(7-(1-methyl-1H-pyrazol-4-yl)imidazo [1,2-a]pyridin-3-yl)-N-(4-(methylsulfonyl)phenyl)pyridin-2-amine]: the half-maximal inhibitory concentration (IC50) in the experiment on HEK-293 cells is > 1000 nM. For the same molecule, the “binding affinity with KIT” value on KIT is listed as “minimal binding affinity”. In addition, the “inhibitory effects on the phosphorylation of FLT3 and ERK” value is reported as “noticeable signal downregulation” in experiment [1] (1X IC50 (4.5 nM)) and “nearly complete signal downregulation” in experiment [1] (10X IC50).

Turning to `COc1ccc(Nc2cccc(-c3cnc4cc(-c5cnn(C)c5)ccn34)n2)cc1OC` [Compound 20, N-(3,4-dimethoxyphenyl)-6-(7-(1-methyl-1H-pyrazol-4-yl)imidazo [1,2-a]pyridin-3-yl)pyridin-2-amine], the IC50 with HEK-293 cells is > 1000 nM.

As for `COc1cc(Nc2cccc(-c3cnc4cc(-c5ccc(S(C)(=O)=O)cc5)ccn34)n2)cc(OC)c1OC` [Compound 42, 6-(7-(4-(methylsulfonyl)phenyl)imidazo [1,2-a]pyridin-3-yl)-N-(3,4,5-trimethoxyphenyl)pyridin-2-amine], in the experiment on HEK-293 cells, the IC50 was > 1000 nM.

Broadly, the IC50 is the concentration that inhibits the measured activity by half.

(Values after publication PMC11590664 (European journal of medicinal chemistry, 2023).)
